Screening data: PubChem, Broad Institute
Most compounds without a hit are left out; they make up all but 1.5% or so of the library.
S100A4 MyoIIA: S100A4-myosin IIA interaction inhibition. S100A4/TAMRA-MyoIIA peptide fluorescence polarization. inhibition, % at 10.7 µM. actives 0.14% (n = 360,000);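 active = mean inhibition of at least 70% across replicates, with every replicate also reaching that level; inconclusive = mean inhibition reaches 70% but some replicates fall short; inactive = mean inhibition below 70%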
Target sequence (P26447 whole entry, looked up): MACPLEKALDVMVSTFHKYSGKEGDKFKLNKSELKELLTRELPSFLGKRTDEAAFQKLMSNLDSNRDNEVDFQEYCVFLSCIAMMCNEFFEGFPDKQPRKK
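Compound dosing: one dose per compound; test system: human S100A4 monomer with TAMRA-labelled myosin IIA peptide; probe or stimulus: TAMRA-labelled myosin IIA heavy-chain peptide probe, 5 nM; medium: HEPES buffer with Ca2+, pH 7.2; schedule: 5 min incubation before reading; benchmarks: neutral control DMSO, positive control TFP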
dFosB act-1: activators of mouse delta FosB homodimer; purified delta FosB, TAMRA-CDK5 oligo fluorescence polarization; percent of positive-control signal above neutral wells; activation, % at 25 µM; actives 0.99% (n = 340,000);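 active = mean activation above about 17%, with every replicate also reaching it, limit read from the data, passing the limit was not always enough; inconclusive = only one of the two conditions met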
Target sequence (P13346 whole entry, looked up): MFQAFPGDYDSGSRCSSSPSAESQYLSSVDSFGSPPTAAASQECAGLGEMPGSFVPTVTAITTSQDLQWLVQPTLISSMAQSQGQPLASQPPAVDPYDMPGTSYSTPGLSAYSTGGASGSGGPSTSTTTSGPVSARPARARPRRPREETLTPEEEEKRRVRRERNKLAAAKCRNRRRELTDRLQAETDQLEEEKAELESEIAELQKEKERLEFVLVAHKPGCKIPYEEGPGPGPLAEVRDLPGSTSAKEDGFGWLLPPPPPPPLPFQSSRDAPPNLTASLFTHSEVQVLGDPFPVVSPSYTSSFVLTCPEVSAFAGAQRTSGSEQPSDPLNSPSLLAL
RAD54 branch: RAD54 (human) branch migration inhibition; Q92698; RAD54 Holliday junction branch migration, FAM/BHQ fluorescence; inhibition, % at 10.4 µM; actives 0.14% (n = 360,000); AID 602329;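 active = mean normalized replicate activity at least 40 and at least half of replicates scoring 40 or more; inconclusive = only one of the two criteria met; inactive = mean below 40 and under half of replicates reaching 40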;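 note: 0% = median of neutral control wells and 100% = median of positive control wells; inhibitors cause a drop in the FAM fluorescence signal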
MLL AF4-AF9 inh: blocks AF4 peptide binding to human AF9 | AlphaScreen, biotin-AF4 peptide binding to FLAG-AF9 | AID 651704 | actives 0.47% (n = 350,000) | P42568 | inhibition, % at 10 µM;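 active = every replicate reaching a set inhibition limit, whatever the replicate mean, cut at about 25% in these data; inconclusive = mean inhibition reaches that limit but some replicates miss it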;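 note: 0% = plate neutral control median and 100% = total signal loss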
RAD52 inh: blocks human RAD52 DNA annealing. P43351. recombinant RAD52 DNA annealing, FRET fluorescence. inhibition, % at 18.7 µM. actives 0.46% (n = 360,000);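 active = every replicate showing at least 50% inhibition; inconclusive = mean inhibition at least 50% but not in every replicate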
dFosB act-2: enhances mouse delta FosB homodimer binding to DNA | shares compounds with dFosB act-1 | purified delta FosB, TAMRA-CDK5 oligo fluorescence polarization; normalised: neutral wells 0, positive control 100 | activation, % at 24.9 µM | 2,400 tested, under 10 active;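 active = highest replicate activation at or above 34% and every replicate reaching that threshold; inconclusive = meets only one of the two criteria; inactive = meets neither criterion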;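 note: higher polarization means more probe DNA bound by delta FosB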
* marks the source's active call; other numbers are inactive results; ? = inconclusive; · = not tested or not shown.

SMILES	S100A4 MyoIIA	dFosB act-1	RAD54 branch	MLL AF4-AF9 inh	RAD52 inh	dFosB act-2
CCC(=O)N(C)C[C@@H]1Oc2ncc(-c3ccccc3C)cc2C(=O)N([C@@H](C)CO)C[C@@H]1C	2	·	9	-4	7	·
C[C@@H]1CN([C@@H](C)CO)C(=O)c2cc(NS(C)(=O)=O)ccc2O[C@H]1CN(C)S(C)(=O)=O	1	·	-10	-1	-3	·
Cc1ccc(NC(=O)CSC2=C(C#N)C(c3ccc4c(c3)OCO4)CC(=O)N2)cc1C (stereo unspecified)	-2	46*	-4	-15	-4	3
C[C@@H]1CN([C@@H](C)CO)C(=O)c2cc(NC(=O)CCC(F)(F)F)ccc2O[C@@H](C)CCCCO[C@H]1CN(C)C(=O)Nc1cccc2ccccc12	·	·	2	·	·	·
Cc1nn(Cc2ccc(Cl)cc2)c(C)c1NC(=O)c1cc(-c2ccc3c(c2)OCO3)on1	·	58*	·	·	·	7
Cc1ccc(-c2cc(C(=O)Nc3cccnc3)[nH]n2)c(O)c1C	26	25*	·	0	-8	3
Cc1ccccc1NC(=O)COC(=O)c1ccc2c(c1)OCCO2	-2	16	-4	1	-3	·
CCNC(=O)Nc1ccc2c(c1)C(=O)N(C)[C@H]1CC[C@@H](CC(=O)NCCN3CCCC3)O[C@H]1CO2	·	·	-7	·	·	·
COc1ccc2c3c([nH]c2c1)[C@@H](CO)N(C(C)=O)CC31CN(Cc2ccccc2Cl)C1	-9	·	·	29*	12	·
Cc1ccccc1Cn1c(=O)n(CCC(=O)NCc2ccc3c(c2)OCO3)c(=O)c2ccccc21	·	60*	0	·	·	-1
O=c1[nH]c2cc3c(cc2cc1C(c1nnnn1Cc1ccccc1)N1CCCCCC1)OCCO3 (stereo unspecified)	·	28*	2	·	·	8
O=C(NC1CCCCC1)N1CC2(C1)[C@H](c1ccccc1)[C@@H](CO)N2CC1CC1	-13	·	·	-3	-8	·
CCc1ccc(NC(=O)C(NS(=O)(=O)c2ccc3c(c2)CCN3C(C)=O)C(C)C)cc1 (stereo unspecified)	-4	37*	-1	-3	-11	4
CS(=O)(=O)N1CC2(C1)[C@H](c1ccccc1)[C@H](CO)N2CC1CC1	-5	·	·	0	2	·
COc1ccc(CN(CC(=O)NC2CCCC2)C(=O)CN2C(=O)COc3ccccc32)cc1	-2	1	11	-26	-6	·
C[C@H](CO)N1C[C@H](C)[C@H](CN(C)CC2CC2)Oc2ccc(NC(=O)Cc3ccccc3)cc2C1=O	-17	·	4	3	8	·
Cc1ccc([N+](=O)[O-])cc1-c1ccc(/C=C(\C#N)c2[nH]nc(N)c2C#N)o1	5	29*	3	6	-10	5
O=C(NC1CCS(=O)(=O)C1)c1c(NC(=O)C2COc3ccccc3O2)sc2c1CCCC2 (stereo unspecified)	·	40*	·	·	·	0
Cc1ccc(C(=O)N/N=C/c2ccc(-c3ccccc3[N+](=O)[O-])o2)cn1	-8	2	·	6	1	·
O=C(CCC(=O)NNC(=O)COc1ccc(Br)cc1Br)NCc1ccccc1	4	34*	·	-28	2	3
CC(C)CCNC(=O)CCC(=O)NNc1nc2ccccc2c2nc(-c3ccccc3)nn12	·	56*	-5	·	·	6
COc1cc(C(=O)NCCc2ccc(S(N)(=O)=O)cc2)ccc1OCc1c(C)noc1C	1	26*	-3	-1	-16	2
CCC(C)(C)C1CCC2(CC1)NC(=O)N(CC(=O)Nc1nc(-c3ccc(C)cc3)cs1)C2=O (stereo unspecified)	·	34*	5	·	·	5
Cc1ccnc(NC(=O)c2cccc(NC(=O)c3ccc(Cl)c(Cl)c3)c2)c1	2	48*	-14	0	-13	-2
C/C(=N/NC(=O)c1ccc2c(c1)OCO2)c1ccc(NC(=O)C(F)(F)F)cc1	·	28*	-1	·	·	1
SMILES	S100A4 MyoIIA	dFosB act-1	RAD54 branch	MLL AF4-AF9 inh	RAD52 inh	dFosB act-2
C[C@@H]1CCCCO[C@@H](CN(C)C(=O)C2CCCCC2)[C@@H](C)CN([C@@H](C)CO)C(=O)c2cc(NS(=O)(=O)c3cccs3)ccc2O1	·	·	4	·	·	·
C[C@H](CO)N1C[C@H](C)[C@@H](CN(C)S(=O)(=O)c2ccccc2)Oc2ccc(NS(=O)(=O)c3ccc(F)cc3)cc2CC1=O	-9	·	5	1	12	·
CCN(CC(=O)Nc1ccc(NC(C)=O)cc1)C(=O)/C=C/c1cn(-c2ccccc2)nc1-c1cccs1	-3	11	7	0	6	·
COc1cc(NS(=O)(=O)c2ccc(C)cc2)c2ncccc2c1	·	1	·	·	·	·
COc1ccccc1N1CCN(/N=C/C=C\c2ccco2)CC1	·	-10	3	·	·	·
Cc1cccc(C)c1Nc1ncnc(N)c1[N+](=O)[O-]	-2	6	-5	5	2	·
Clc1ccc(-c2[nH]ncc2N=Nc2ccccc2)cc1	-2	-4	-6	4	-3	·
CC(=O)c1cccc(NS(=O)(=O)c2ccc(N/C=C\C(=O)c3ccc(C)cc3)cc2)c1	·	23*	-1	·	·	0
Cc1ccsc1C(=O)N1CCC(N2CCC(C(=O)NCC3CCCO3)CC2)CC1 (stereo unspecified)	-35	35*	·	-3	-47	0
CCOc1ccc(-c2cc(NC(=O)Cn3ncc4c3-c3ccccc3OC4)on2)cc1OCC	-2	39*	-10	-1	5	3
O=C(Cc1ccncc1)N1C[C@@H]2N[C@H](C1)C2c1ccc(-c2cccc(F)c2)cc1 (stereo partly specified)	2	·	·	-7	27	·
CN1CCN(C2=Nc3cc(Cl)ccc3Nc3ccccc32)CC1	3	-1	4	10	-1	·
COc1ccc(NC(=O)Cn2nnc(C(=O)NCc3cccs3)c2N)cc1Cl	2	35*	12	-2	0	5
Cn1c2ccccc2c2cnn(CC(=O)Nc3ccc(F)cc3F)c(=O)c21	4	21*	-6	-6	-25	3
CCCCCCCC(=O)Nc1ccc(C(=O)N/N=C/c2cccc([N+](=O)[O-])c2)cc1	·	20*	0	·	·	8
C[C@@H](CO)NC(=O)[C@H]1O[C@@H](n2cnc3c(N)ncnc32)[C@H](O)[C@@H]1O	·	·	-6	·	·	·
C[C@@H]1CN([C@H](C)CO)C(=O)c2cc(NS(=O)(=O)c3ccccc3)ccc2O[C@@H](C)CCCCO[C@H]1CN(C)Cc1ccc2c(c1)OCO2	-1	·	-8	3	36	·
O=C(CP(=O)(c1ccccc1)c1ccccc1)N/N=C/c1cc(Br)cc(Br)c1O	1	-11	·	-9	-5	·
COc1ccc(-n2c(-c3ccc(Cl)cc3)c[n+]3c2CCc2ccccc2-3)cc1	-1	-2	·	3	21	·
